Measured values as given in ChEMBL document CHEMBL1126202, “Dual-action penems and carbapenems” (J Med Chem, 1992).

Key:
[1] = molecular target: T1, Penicillin-binding protein 2b (Staphylococcus aureus) (UniProt Q9XDB3); experiment: Concentration inhibiting [14C]- Penicillin G binding to Staphylococcus aureus ATCC 29213 Penicillin binding protein 3, 85 kDa
T1 sequence (whole entry): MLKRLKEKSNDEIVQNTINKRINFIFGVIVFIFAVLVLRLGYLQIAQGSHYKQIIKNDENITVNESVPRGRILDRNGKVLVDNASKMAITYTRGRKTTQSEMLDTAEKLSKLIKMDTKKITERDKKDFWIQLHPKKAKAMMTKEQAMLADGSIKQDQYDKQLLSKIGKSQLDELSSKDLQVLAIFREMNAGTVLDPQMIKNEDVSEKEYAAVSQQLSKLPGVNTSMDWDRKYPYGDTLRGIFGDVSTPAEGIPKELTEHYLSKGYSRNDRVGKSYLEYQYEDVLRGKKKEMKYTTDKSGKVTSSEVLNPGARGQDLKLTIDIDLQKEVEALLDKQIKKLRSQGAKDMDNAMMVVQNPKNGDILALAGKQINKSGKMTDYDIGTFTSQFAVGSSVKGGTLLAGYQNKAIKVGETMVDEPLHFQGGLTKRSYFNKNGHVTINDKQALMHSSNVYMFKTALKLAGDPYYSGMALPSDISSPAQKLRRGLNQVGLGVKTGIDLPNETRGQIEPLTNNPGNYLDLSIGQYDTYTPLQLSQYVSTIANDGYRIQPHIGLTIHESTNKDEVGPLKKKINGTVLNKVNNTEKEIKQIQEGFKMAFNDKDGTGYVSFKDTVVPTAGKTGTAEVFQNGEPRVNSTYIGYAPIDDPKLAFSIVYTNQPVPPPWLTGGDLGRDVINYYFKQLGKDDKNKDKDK

Staphylococcus aureus = experiment: Minimum inhibitory concentration to the Penicillin G binding to Staphylococcus aureus ATCC 29213 Penicillin binding protein
Streptococcus pneumoniae = experiment: In vitro antibacterial activity against Streptococcus pneumoniae 6301; assay type: functional
Method in brief: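 Streptococcal MICs were determined by agar dilution on brain heart infusion agar supplemented with 20 units/mL bovine liver catalase. Final concentrations were 128 to 0.0156 μg/mL from 2-fold dilutions. Inocula were overnight broth cultures diluted 100-fold, applied by Steers replicator.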

Bacteroides fragilis = experiment: In vitro antibacterial activity against Bacteroides fragilis S2; assay type: functional
Method in brief: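 Anaerobic MICs were determined in microtiter plates in Schaedler's broth supplemented with coenzyme I and hemin. Incubation was under an oxygen-free hydrogen-carbon dioxide atmosphere.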

Escherichia coli = experiment: Minimum inhibitory concentration inhibiting [14C]- Penicillin G binding to Escherichia coli UB1005 PBPs
Pseudomonas aeruginosa = experiment: In vitro antibacterial activity against Ps. aeruginosa 18SH (constitutive beta-lactamase producer); assay type: functional
Method in brief: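 MIC was determined by agar dilution on Mueller-Hinton agar. Serial 2-fold aqueous dilutions were diluted 10-fold in agar to give final concentrations of 128 to 0.0156 μg/mL. Plates were inoculated by Steers replicator with overnight broth cultures diluted 100-fold.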

C[C@@H](O)[C@H]1C(=O)N2C(C(=O)[O-])=C(COC(=O)N3CCN(c4cc5c(cc4F)c(=O)c(C(=O)O)cn5C4CC4)CC3)S[C@H]12.[Na+]
IC90 [1]: 2 µg/mL | MIC (Staphylococcus aureus): 0.25 µg/mL

C[C@@H](O)[C@H]1C(=O)N2C(C(=O)[O-])=C(CO)S[C@H]12.[Na+]
MIC (Streptococcus pneumoniae): 0.125 µg/mL | MIC (Bacteroides fragilis): < 0.125 µg/mL

C[C@@H](O)[C@H]1C(=O)N2C(C(=O)[O-])=C(COC(=O)c3cn(CCF)c4c(F)c(N5CCN(C)CC5)c(F)cc4c3=O)S[C@H]12.[Na+]
MIC (Escherichia coli): 2 µg/mL | MIC (Pseudomonas aeruginosa): 4 µg/mL
